Published values pooled from the literature.
Each line is one published result; the experiments were not run side by side.
Target: SRSF protein kinase 2 (SRPK2, Homo sapiens, UniProt P78362)

Cc1cnc(Nc2ccc(C(=O)N3CCC(N4CCCC4)CC3)cc2)nc1-c1cc2ccccc2s1
remaining binding (binding, competition with immobilised ligand; 1 µM): 100%

COc1ccnn2ncc(-c3ccnc(N(C)C)n3)c12
remaining binding (binding; 1 µM): 100%

CNC(=O)[C@@H]1CC[C@@H](n2c(-c3ccc4cnccc4c3)nc3ccc(C(=O)NCc4cccc(C(N)=O)c4)cc32)C1
remaining binding (binding, competition with immobilised ligand; 1 µM): 100%

CC(=O)C1=C(C)N(c2cccc(C(F)(F)F)c2)C(=O)N[C@@H]1c1ccc(C#N)nc1
remaining binding (cell-free assay, competition with immobilised ligand; 1 µM): 100%

CN(C)c1nccc(-c2cnn3ncccc23)n1
remaining binding (binding; 1 µM): 100%

CCN1CCN(Cc2ccc(C(=O)Nc3ccc(C)c(Oc4ccc5c(c4)CC(=O)N5)c3)cc2C(F)(F)F)CC1
remaining binding (binding, competition with immobilised ligand; 1 µM): 100%

c1cncc(-c2cccc(Nc3nccc(NC4CCCCC4)n3)c2)c1
remaining binding (binding, competition with immobilised ligand; 10 µM): 100%

CN(C)C(=O)Cn1cc(-c2nc(C3(c4ccc(-c5cnc(N)nc5)cc4)CC3)no2)cn1
remaining binding (cell-free assay, competition with immobilised ligand; 1 µM): 91%

CN(CCCC(F)(F)F)c1nccc(-c2cnn3ncccc23)n1
remaining binding (binding; 1 µM): 100%

O=C(Nc1c[nH]nc1C(=O)NC1CCNCC1)c1cc(F)cc(F)c1
remaining binding (binding, competition with immobilised ligand; 1 µM): 85%

C[C@H]1CCN(c2nccc(-c3cnn4ncccc34)n2)C1
remaining binding (binding; 1 µM): 93%

CS(=O)(=O)N1CCCC(NC(=O)[C@H](CCC2CCCCC2)NC(=O)c2ccc(CNC(=O)c3cnc4ccccn34)cc2)C1 (stereo partly drawn)
remaining binding (cell-free assay, competition with immobilised ligand; 0.1 µM): 83%

FC(F)(F)Oc1cccc(-c2cnc3ccc(-c4ccncc4)nn23)c1
remaining binding (binding, competition with immobilised ligand; 5 µM): 66%

CC1CCCN1c1nccc(-c2cnn3ncccc23)n1 (stereo not drawn)
remaining binding (binding; 1 µM): 100%

O=C1NC(c2ccccn2)Sc2ccccc21 (stereo not drawn)
remaining binding (cell-free assay, competition with immobilised ligand; 1 µM): 100%

COc1cnc(Nc2cccc(S(N)(=O)=O)c2)nc1N1CCN(c2ccccc2)C(=O)C1
remaining binding (binding, competition with immobilised ligand; 1 µM): 89%

O=C(c1ccc(Nc2ncc(Cl)c(-c3cc4ccccc4s3)n2)cc1)N1CCC(N2CCCC2)CC1
remaining binding (binding, competition with immobilised ligand; 1 µM): 99%

CC1=C(C#N)C(c2ccc3c(c2)c(NC(=O)c2ccccc2C)nn3C)C(C#N)=C(C)N1
remaining binding (cell-free assay, competition with immobilised ligand; 1 µM): 88%

O=C(NCCCN1CCOCC1)c1ccc(Nc2nccc(-c3cc4ccccc4s3)n2)cc1
remaining binding (binding, competition with immobilised ligand; 1 µM): 99%

Cc1nc(Cc2cccc(C(F)(F)F)c2)sc1-c1ccc(C(N)=O)nc1
remaining binding (cell-free assay, competition with immobilised ligand; 1 µM): 100%

N[C@H]1CCN(c2nccc(-c3cnn4ncccc34)n2)C1
remaining binding (binding; 1 µM): 62%
